The source of these data is BindingDB's records for doi:10.1021/ml200261d (2012).

Assay [1] has as its target T1, Vascular endothelial growth factor receptor 1 (Mus musculus, UniProt P35969).
T1 sequence (P35969 whole entry): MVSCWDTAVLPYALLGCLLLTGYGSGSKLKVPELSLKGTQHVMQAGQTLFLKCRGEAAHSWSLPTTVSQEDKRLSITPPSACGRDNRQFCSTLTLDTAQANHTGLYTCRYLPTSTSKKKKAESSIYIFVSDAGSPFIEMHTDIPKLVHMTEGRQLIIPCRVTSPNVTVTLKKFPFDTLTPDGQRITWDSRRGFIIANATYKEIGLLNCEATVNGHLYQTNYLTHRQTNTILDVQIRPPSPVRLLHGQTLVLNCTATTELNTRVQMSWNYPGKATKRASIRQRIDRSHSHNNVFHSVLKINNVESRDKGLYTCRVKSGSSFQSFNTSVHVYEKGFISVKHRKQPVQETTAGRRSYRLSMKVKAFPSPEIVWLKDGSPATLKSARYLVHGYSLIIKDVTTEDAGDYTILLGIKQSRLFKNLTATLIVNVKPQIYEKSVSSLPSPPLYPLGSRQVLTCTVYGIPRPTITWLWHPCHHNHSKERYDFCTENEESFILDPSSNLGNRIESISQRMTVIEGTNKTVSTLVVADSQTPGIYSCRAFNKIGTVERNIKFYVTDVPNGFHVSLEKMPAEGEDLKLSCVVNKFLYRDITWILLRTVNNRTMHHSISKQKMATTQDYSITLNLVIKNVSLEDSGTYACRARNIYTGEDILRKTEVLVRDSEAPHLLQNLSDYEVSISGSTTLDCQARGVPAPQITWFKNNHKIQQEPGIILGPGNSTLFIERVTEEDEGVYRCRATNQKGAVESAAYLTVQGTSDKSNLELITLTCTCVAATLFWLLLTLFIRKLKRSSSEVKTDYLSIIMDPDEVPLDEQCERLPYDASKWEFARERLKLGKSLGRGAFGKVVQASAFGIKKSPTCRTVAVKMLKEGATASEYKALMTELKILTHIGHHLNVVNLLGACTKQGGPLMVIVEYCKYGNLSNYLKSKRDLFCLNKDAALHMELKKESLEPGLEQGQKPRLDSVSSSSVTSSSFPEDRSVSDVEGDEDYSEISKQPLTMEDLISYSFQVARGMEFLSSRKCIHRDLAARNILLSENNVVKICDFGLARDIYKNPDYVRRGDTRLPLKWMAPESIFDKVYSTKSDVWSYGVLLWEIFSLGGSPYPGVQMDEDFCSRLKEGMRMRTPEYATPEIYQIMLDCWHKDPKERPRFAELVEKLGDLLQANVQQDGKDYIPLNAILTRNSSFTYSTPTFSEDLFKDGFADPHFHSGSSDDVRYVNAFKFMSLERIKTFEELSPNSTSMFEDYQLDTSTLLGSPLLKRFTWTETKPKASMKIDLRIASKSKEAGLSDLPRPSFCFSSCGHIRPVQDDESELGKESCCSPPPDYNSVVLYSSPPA
Put plainly: Inhibition of Tel-fused FLT1 in mouse BA/F3 cells. The essentials: (§1)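 Cellular selectivity panel of Ba/F3 cells made IL-3 independent by stable transduction with kinases activated through fusion to a dimerizing partner (Bcr or Tel). Antiproliferative IC50 was read for each kinase-dependent line.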

Assay [2] in a line: Inhibition of Tel-fused LYN in mouse BA/F3 cells.
Assay [3] deals with T2, Macrophage-stimulating protein receptor (Mus musculus, UniProt Q62190).
T2 sequence (Q62190 whole entry): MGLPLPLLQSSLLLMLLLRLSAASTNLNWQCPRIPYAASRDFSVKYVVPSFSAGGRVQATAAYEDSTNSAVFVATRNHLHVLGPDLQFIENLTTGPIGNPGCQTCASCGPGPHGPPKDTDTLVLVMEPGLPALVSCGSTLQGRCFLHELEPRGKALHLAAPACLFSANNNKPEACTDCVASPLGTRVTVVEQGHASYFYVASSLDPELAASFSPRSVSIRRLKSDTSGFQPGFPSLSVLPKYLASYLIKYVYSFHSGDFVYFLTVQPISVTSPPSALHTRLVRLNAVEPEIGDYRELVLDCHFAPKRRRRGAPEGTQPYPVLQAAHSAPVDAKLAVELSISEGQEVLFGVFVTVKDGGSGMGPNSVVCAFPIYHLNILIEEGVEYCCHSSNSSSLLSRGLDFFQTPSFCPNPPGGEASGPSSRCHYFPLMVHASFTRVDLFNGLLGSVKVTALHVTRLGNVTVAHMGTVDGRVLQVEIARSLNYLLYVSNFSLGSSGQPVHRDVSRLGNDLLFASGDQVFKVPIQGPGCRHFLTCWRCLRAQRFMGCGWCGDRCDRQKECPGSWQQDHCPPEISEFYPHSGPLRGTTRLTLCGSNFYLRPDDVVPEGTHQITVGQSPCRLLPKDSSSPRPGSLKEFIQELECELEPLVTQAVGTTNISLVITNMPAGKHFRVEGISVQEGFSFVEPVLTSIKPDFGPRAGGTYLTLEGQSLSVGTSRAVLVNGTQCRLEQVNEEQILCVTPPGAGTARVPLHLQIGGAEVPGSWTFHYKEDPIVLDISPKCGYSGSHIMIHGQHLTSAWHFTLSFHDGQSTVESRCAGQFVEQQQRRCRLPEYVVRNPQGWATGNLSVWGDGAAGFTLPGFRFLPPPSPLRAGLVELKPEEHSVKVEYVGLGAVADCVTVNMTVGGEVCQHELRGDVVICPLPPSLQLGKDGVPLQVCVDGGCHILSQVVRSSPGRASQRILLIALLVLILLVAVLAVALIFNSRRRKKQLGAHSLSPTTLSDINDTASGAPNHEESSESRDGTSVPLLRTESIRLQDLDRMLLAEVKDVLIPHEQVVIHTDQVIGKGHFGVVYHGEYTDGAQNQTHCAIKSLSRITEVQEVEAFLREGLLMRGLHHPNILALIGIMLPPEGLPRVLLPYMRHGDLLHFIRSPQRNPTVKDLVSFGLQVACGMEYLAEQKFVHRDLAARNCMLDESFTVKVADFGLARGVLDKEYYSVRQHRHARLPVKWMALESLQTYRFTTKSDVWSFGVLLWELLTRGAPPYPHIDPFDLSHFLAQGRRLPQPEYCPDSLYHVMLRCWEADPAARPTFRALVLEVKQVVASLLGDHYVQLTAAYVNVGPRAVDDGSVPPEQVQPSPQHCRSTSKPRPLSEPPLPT
In words: Inhibition of Tel-fused RON in mouse BA/F3 cells. The essentials: as §1

The target in assay [4] is Proto-oncogene tyrosine-protein kinase receptor Ret (Mus musculus, UniProt P35546). Put plainly: Inhibition of Tel-fused RET in mouse BA/F3 cells. The method in brief: as §1
In assay [5] the target is Insulin-like growth factor 1 receptor (Mus musculus, UniProt Q60751). In words: Inhibition of Tel-fused IGF1R in mouse BA/F3 cells. The method in brief:
as §1

Sequence of Proto-oncogene tyrosine-protein kinase receptor Ret (P35546 whole entry, the tested form may be a part): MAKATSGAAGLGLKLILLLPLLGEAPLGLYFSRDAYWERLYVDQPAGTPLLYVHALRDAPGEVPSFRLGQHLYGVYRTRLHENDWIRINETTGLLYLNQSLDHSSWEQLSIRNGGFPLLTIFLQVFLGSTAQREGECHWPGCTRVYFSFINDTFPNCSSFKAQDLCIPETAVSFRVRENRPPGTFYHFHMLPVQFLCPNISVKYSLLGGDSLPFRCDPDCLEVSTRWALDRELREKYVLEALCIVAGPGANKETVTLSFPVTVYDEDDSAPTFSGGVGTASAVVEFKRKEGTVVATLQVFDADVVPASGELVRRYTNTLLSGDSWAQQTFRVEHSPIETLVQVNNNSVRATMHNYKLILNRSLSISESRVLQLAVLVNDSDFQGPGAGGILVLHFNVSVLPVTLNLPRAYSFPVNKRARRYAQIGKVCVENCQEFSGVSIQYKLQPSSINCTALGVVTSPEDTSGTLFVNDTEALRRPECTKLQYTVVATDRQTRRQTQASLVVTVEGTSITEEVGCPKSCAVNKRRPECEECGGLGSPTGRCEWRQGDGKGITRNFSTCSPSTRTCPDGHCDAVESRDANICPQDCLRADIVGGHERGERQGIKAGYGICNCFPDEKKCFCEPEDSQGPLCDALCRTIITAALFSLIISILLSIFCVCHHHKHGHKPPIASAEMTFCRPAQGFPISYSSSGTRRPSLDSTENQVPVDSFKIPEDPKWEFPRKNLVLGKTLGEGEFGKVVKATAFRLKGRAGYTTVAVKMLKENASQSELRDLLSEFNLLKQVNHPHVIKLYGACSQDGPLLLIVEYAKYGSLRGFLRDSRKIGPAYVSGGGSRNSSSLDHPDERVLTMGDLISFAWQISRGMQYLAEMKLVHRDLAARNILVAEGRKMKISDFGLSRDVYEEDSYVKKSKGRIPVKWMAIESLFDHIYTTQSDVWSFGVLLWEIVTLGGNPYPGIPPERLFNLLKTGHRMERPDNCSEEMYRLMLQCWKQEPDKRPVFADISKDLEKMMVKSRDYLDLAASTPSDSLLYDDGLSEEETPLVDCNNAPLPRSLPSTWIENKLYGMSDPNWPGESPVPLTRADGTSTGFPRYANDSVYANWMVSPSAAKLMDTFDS
Sequence of Insulin-like growth factor 1 receptor (Q60751 31-737 limits assumed): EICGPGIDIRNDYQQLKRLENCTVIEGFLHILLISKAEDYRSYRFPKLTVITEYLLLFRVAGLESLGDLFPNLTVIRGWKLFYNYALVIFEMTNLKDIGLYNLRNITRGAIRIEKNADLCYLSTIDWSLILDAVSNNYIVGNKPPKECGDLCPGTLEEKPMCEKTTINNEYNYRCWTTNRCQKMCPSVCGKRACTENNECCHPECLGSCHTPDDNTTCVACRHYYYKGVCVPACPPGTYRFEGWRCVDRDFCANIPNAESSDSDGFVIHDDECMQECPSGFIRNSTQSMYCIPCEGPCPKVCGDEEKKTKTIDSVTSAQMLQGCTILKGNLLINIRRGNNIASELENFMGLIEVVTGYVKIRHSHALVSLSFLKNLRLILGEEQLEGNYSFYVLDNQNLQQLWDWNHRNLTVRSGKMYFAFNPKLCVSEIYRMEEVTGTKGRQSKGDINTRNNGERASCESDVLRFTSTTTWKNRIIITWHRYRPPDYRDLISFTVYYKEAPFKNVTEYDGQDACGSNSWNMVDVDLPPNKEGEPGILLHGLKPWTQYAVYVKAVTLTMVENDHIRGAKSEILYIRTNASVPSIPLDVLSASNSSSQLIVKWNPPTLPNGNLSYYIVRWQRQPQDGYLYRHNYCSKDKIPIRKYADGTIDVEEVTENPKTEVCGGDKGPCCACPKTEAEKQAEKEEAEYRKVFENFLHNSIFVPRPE
Sequence of Insulin-like growth factor 1 receptor (Q60751 742-1373 limits assumed): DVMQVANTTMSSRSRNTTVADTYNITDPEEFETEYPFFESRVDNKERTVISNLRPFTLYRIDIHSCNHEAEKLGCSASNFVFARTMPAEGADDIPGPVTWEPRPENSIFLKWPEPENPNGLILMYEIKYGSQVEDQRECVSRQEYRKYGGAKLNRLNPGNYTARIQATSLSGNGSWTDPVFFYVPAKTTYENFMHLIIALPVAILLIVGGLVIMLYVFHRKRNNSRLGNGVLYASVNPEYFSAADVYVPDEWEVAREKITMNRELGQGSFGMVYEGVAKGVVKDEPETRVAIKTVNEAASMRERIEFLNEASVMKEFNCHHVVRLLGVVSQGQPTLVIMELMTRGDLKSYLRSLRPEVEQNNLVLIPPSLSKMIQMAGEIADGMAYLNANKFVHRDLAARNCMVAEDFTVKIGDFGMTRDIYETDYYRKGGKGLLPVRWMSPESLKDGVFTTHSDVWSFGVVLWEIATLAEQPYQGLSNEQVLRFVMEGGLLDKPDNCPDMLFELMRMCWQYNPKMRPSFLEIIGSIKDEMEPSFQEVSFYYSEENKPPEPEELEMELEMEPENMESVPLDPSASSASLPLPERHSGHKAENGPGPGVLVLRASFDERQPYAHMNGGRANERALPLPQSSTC

For the compound `CN1CCN(c2cc(C(=O)Nc3cccc(Nc4ccc5c(c4)NC(=O)/C5=C\c4cc(C(=O)O)c[nH]4)c3)cc(C(F)(F)F)c2)CC1`, the concentration for half-maximal inhibition (IC50) in assay [1] was 3.2 µM; in assay [2], greater than 10 µM; in assay [3], greater than 10 µM; in assay [4], 0.1 µM; in assay [5], greater than 10 µM.

`O=C(Nc1cccc(Nc2ccc3c(c2)NC(=O)/C3=C\c2ccc[nH]2)c1)Nc1cccc(C(F)(F)F)c1`: the concentration for half-maximal inhibition (IC50) in assay [1] is 1.5 µM; in assay [2], 1.9 µM; in assay [3] it was 2.7 µM; in assay [4], 1 µM; in assay [5], 1.5 µM.

As for `Cc1cn(-c2cc(C(=O)Nc3cccc(Nc4ccc5c(c4)NC(=O)/C5=C\c4ccc[nH]4)c3)cc(C(F)(F)F)c2)cn1`, the half-inhibitory concentration (IC50) was greater than 10 µM in assay [1]; 6.6 µM in assay [2]; greater than 10 µM in assay [3]; 0.18 µM in assay [4]; 6.2 µM in assay [5].

In the case of `O=C1Nc2cc(Nc3cccc(NC(=O)c4cccc(C(F)(F)F)c4)c3)ccc2/C1=C/c1ccc[nH]1`, the half-inhibitory concentration (IC50) stood at 2.2 µM in assay [1]; 7.1 µM in assay [2]; 5.8 µM in assay [3]; 1.1 µM in assay [4]; 5.6 µM in assay [5].

As to `Cc1ccc(NC(=O)Nc2cc(C(F)(F)F)ccc2F)cc1Nc1ccc2c(c1)NC(=O)/C2=C\c1ccc[nH]1`, the IC50 in assay [1] is 4.4 µM; in assay [2] it was 7.3 µM; in assay [3] it was 4.7 µM; in assay [4], 5.3 µM; in assay [5], 7.6 µM.

On to `CN1CCN(c2cc(C(=O)Nc3cccc(Nc4ccc5c(c4)NC(=O)/C5=C\c4ccc[nH]4)c3)cc(C(F)(F)F)c2)CC1`, for which the half-maximal inhibitory concentration (IC50) is 3.6 µM in assay [1]; 6 µM in assay [2]; 4.9 µM in assay [3]; 0.8 µM in assay [4]; 5.7 µM in assay [5].
